Measured values as given in article PMC6297906 (Computational and Structural Biotechnology Journal, 2018).
Where “and” joins values, the source holds several entries; their conditions need not be identical. Equal values may be shown once.

What was measured:
[1] = Octanol/water partition coefficient; format: physicochemical; conditions: room temperature
In short: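 Lipophilicity taken as Po/w = Ao/Aw. Test compound concentrations in the octanol and water phases measured from electronic absorption spectra.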

MDA-MB-231 cells [2] = assay: MTT assay, MDA-MB-231; format: cell-based, human; conditions: read-out: IC50 MDA-MB-231, 72 h treatment
In short: (§1)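 Cells grown in DMEM with 10% FBS, penicillin and streptomycin, seeded at 5 × 10^3 per well for 24 h. Test compound added at 0, 1.56, 3.125, 6.25, 12.5, 25, 50 or 100 μM for 72 h. MTT (5 mg/mL stock) added for 4 h; medium replaced by DMSO; absorbance read at 490 nm for IC50.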

MCF-7 cells = assay: MTT assay, MCF-7; format: cell-based, human; conditions: read-out: IC50 MCF-7, 72 h treatment
In short: as §1

HaCaT cells = assay: MTT assay, HaCaT normal cells; format: cell-based, human; conditions: read-out: IC50 HaCaT, 72 h treatment, normal cell line
In short: as §1

A549 cells = assay: MTT assay, A549; format: cell-based, human; conditions: read-out: IC50 A549, 72 h treatment
In short: as §1

HepG2 cells = assay: MTT assay, HepG2; format: cell-based, human; conditions: read-out: IC50 HepG2, 72 h treatment
In short: as §1

[3] = system: transgenic Tg(fli1a:EGFP) zebrafish embryos; assay: Angiogenic effect in vivo, transgenic zebrafish embryos; conditions: 5.0 μM, compared with PTK787
MDA-MB-231 cells [4] = assay: FITC-conjugated gelatin invasion assay; format: cell-based, human; conditions: 5 μM, 24 h
In short: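 MDA-MB-231 cells (2 × 10^5 per well) treated with 0 or 5 μM test compound, plated on FITC-gelatin-coated coverslips, and incubated 24 h at 37 °C. Gelatin degradation (dark holes) imaged by laser confocal microscopy; invasive percentage derived. Means ± SEM; one-way ANOVA versus control.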

MDA-MB-231 cells [5] = assay: TUNEL assay; format: cell-based, human; conditions: 20 μM
In short: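 MDA-MB-231 cells given test compound (0, 10, 20 μM). Fixed in 4% p-formaldehyde in PBS 30 min; permeabilised with 0.3% Triton X-100 in PBS (25 °C, 8 min). TUNEL reaction mixture applied 1 h, then DAPI (0.5 μg/mL, 37 °C, 8 min) in the dark. Read by fluorescence microscopy.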

[6] = system: MDA-MB-231 cells in zebrafish xenografts; assay: Zebrafish xenograft breast cancer model; format: in vivo; conditions: 5 μM, 72 h
In short: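 DiI-labelled MDA-MB-231 cells (10^7 cells/mL; 50–500 cells) microinjected into the perivitelline space near the SIVs of Tg(fli1:EGFP) zebrafish embryos at 48 hpf. Xenografted fish kept 10 per well in 2 mL aquaculture water with 0 or 5 μM test compound for 72 h. Fluorescence imaging every 24 h; n = 10/group.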

MDA-MB-231 cells [7] = assay: Immunofluorescence of paxillin and F-actin; format: cell-based, human; conditions: 5 and 10 μM, 24 h
In short: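 MDA-MB-231 cells on cover glass, exposed to test compound (0, 5, 10 μM) for 24 h, then fixed in 4% formaldehyde 25 min and blocked in 5% BSA 30 min. Stained with rabbit monoclonal anti-paxillin (1:100, 60 min), Alexa Fluor 488 anti-rabbit (1:200, 30 min), rhodamine phalloidin for F-actin (1:100, 30 min) and DAPI (0.5 μg/mL, 8 min). PBS washes between steps; confocal imaging.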

MDA-MB-231 cells [8] = assay: Comet assay; format: cell-based, human; conditions: 5 and 10 μM
HUVECs = assay: Tube formation assay; format: cell-based; conditions: 5 and 10 μM, 6 h, VEGF 200 ng/mL
In short: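 Matrigel thawed at 4 °C for 24 h, coated into prechilled wells and set at 37 °C for at least 60 min. HUVECs (3 × 10^4) plated in DMEM with VEGF (200 ng/mL) plus test compound (0, 5, 10 μM) for 6 h at 37 °C. Tube networks imaged and analysed.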

MDA-MB-231 cells [9] = assay: Wound-healing assay; format: cell-based, human; conditions: 72 h
In short: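 MDA-MB-231 cells (1 × 10^5/well) grown to >85% confluence, then scratched with a pipette tip. Treated with test compound (0, 2, 4 μM). The same field imaged every 24 h. Migration rate taken as scratch filling, averaged over 10 fields; N = 8. Means ± SEM; one-way ANOVA.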

Row | Compound | logPo/w [1] | IC50 (MDA-MB-231 cells [2]) | IC50 (MCF-7 cells) | IC50 (HaCaT cells) | IC50 (A549 cells) | IC50 (HepG2 cells) | ISV formation inhibition [3] | invasive capability (FITC-gelatin degradation) (MDA-MB-231 cells [4]) | apoptotic cells (TUNEL) (MDA-MB-231 cells [5]) | metastasis of MDA-MB-231 cells into blood vessels [6] | number of MDA-MB-231 cells in zebrafish (proliferation) ([6]; versus control) | total area of SIV (tumor angiogenesis) ([6]; versus control) | quantity of paxillin (focal adhesions) (MDA-MB-231 cells [7]) | stress fibers (F-actin) (MDA-MB-231 cells [7]) | endogenous DSBs (olive tail moment, comet assay) (MDA-MB-231 cells [8]) | percentage of γH2AX focal positive cells (MDA-MB-231 cells [8]; 24 h) | tube formation of HUVECs (HUVECs) | wound-healing rate (MDA-MB-231 cells [9]; 2 μM, versus control) | wound-healing rate (MDA-MB-231 cells [9]; 4 μM)
1 | [Ru(bpy)2(7-CH3-DPPZ)](ClO4)2 [Ru(bpy)2MDPPZ] | −2.17 | > 100 µM | 9.7 ± 6.1 µM | > 100 µM | 93.3 ± 4.1 µM | > 100 µM |  |  |  |  |  |  |  |  |  |  |  |  | 
2 | [Ru(bpy)2(DPPN)](ClO4)2 [Ru(bpy)2BnDPPZ] | −1.65 | > 100 µM | > 100 µM | > 100 µM | 32.5 ± 1.6 µM | 23 ± 1.1 µM |  |  |  |  |  |  |  |  |  |  |  |  | 
3 | [Ru(bpy)2DPPZ](ClO4)2 | −1.87 | > 100 µM | > 100 µM | > 100 µM | > 100 µM | > 100 µM |  |  |  |  |  |  |  |  |  |  |  |  | 
4 | N.N.[Cl][Pt][Cl] [Cis-platin, cisplatin, reference compound] |  | 20.9 ± 1.9 µM | 86.6 ± 5.9 µM | 7.1 ± 0.5 µM | 21.1 ± 0.2 µM | 15.5 ± 0.4 µM |  |  |  |  |  |  |  |  |  |  |  |  | 
5 | [Ru(bpy)2(7-BEDPPZ)](ClO4)2 [Ru(bpy)2BEDPPZ] | −0.87 | ~17.2 µM and 17.2 µM | 74.9 ± 3.5 µM | 47.2 ± 2.6 µM | 20 ± 0.7 µM | 97.5 ± 4.4 µM | more effectively inhibited ISV formation than PTK787 | markedly suppressed | many apoptotic cells were observed | scarce MDA-MB-231 cells were found in the blood vessel | notably reduced | obviously less than that in the control group | decreased quantity of paxillins | inhibited | extremely increased | obviously increased | inhibited notably | less than half of the control group | further decreased
